HIV Env fusion – inhibitors of HIV Env-mediated cell fusion. inhibition, % at 12.3 µM. AID 651610. 1.1% of 360,000 active. HeLa-JRFL Env/CEM21 cell fusion, luciferase;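 active = mean replicate inhibition score of at least 50 and every replicate individually at or above 50; inconclusive = only one of the two criteria met; inactive = mean below 50 and not all replicates reaching 50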;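 also: 0% = plate neutral controls and 100% = maraviroc near 300 nM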
Vif inh – blocks HIV Vif function | HEK293T cells, Vif self-association by quenched fluorescence, imaging, 24 h | inhibition, % at 7.49 µM | 0.35% of 340,000 active; in the data active = inhibition above about 50%, passing the limit was not always enough; inconclusive = no clear call, values can overlap the other calls; inactive = below about 31%
S100A4 inh HTS – inhibitors of human S100A4 binding to myosin IIA peptide | S100A4/TAMRA-MyoIIA peptide fluorescence polarization | P26447 | 0.14% of 360,000 active | inhibition, % at 10.7 µM;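 active = mean inhibition of at least 70% across replicates, with every replicate also reaching that level; inconclusive = mean inhibition reaches 70% but some replicates fall short; inactive = mean inhibition below 70%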
Target sequence (P26447 whole entry, looked up): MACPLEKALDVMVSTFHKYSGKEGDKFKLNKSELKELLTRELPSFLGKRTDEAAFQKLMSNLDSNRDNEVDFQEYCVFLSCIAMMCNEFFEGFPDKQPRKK
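assay system = human S100A4 monomer with TAMRA-labelled myosin IIA peptide | also added = labelled myosin peptide probe, 5 nM | incubation = 5 min between mix addition and reading | control set = DMSO and TFP controls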
miR122 inh – inhibitors of miR-122 in Huh7 cells; Huh7 miR-122 Renilla luciferase sensor, 48 h; neutral wells = 0, positive control = 100; AID 602342; activation (reporter increase), % at 12.5 µM; 0.3% of 340,000 active;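 active = mean replicate activation score at least 90 and every replicate individually at or above 90; inconclusive = only one of the two criteria met; inactive = neither criterion met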;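 also: higher luciferase means less miR-122 activity so hits act as miR-122 inhibitors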
Ecoli rRNA inh – inhibits bacterial ribosomal RNA function over humanized ribosomes | 1.6% of 350,000 active | E. coli WT GFP vs humanized-ribosome RFP mutants, fluorescence, 24 h; active compounds read low; DMSO median 0, no signal -100 | GFP signal change (wild-type ribosome), % (concentration not given with the values);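 active = significant combined selectivity score with lowered wild-type GFP, culture density cut under 30%, mutant RFP and density less affected; inactive = any of these conditions unmet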
FN deposit inh – fibronectin deposition inhibition; AH1F fibroblasts, Alexa488-fibronectin deposition fluorescence, overnight; 0.086% of 350,000 active; inhibition, % at 12.6 µM;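 active = mean inhibition across replicates of 30% or more, regardless of how many single replicates reach that level; inconclusive = mean under 30% yet at least half of replicates reach 30%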;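 also: positive control wells lacked labelled fibronectin entirely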
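Assay system: AH1F fibroblasts / Quantity: 10000 cells per well / Medium: DMEM plus 2% serum, read in PBS / Reagent: labelled fibronectin 24 nM / Dosing: single dose, pinned / Times: 1 h cell attachment, overnight exposure to compound and label / Signal: fluorescence, ex 485 nm, em 525 nm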
AID977621 – growth inhibition of wild-type GFP E. coli, dose response, H69 mutant RFP, cherry-pick. shares compounds with Ecoli rRNA inh. E. coli wild-type GFP strain growth, fluorescence, 24 h. activity change, negative = inhibition at 50 µM. 1,900 tested, under 10 active. AID 977621;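 active = Wild-type ribosome reporter drop at least double the humanized mutant ribosome reporter drop, growth loss under a set limit; inconclusive = no clear call, values can overlap the other calls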;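 also: wild-type GFP and H69 mutant RFP strains grown together 50/50 in each well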
AID977628 – growth of wild-type and h24-humanized E. coli strains – h24 mutant RFP vs wild-type GFP, cherry-pick, dose response | shares compounds with Ecoli rRNA inh | E. coli WT GFP strain growth, fluorescence, 24 h | activity change, negative = inhibition at 50 µM | 1,900 tested, under 10 active;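 active = compound lowering the normal-ribosome reporter at least twice as much as the humanized-ribosome reporter, growth loss under a set limit; inconclusive = no clear call, values can overlap the other calls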;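 also: wild-type GFP and h24 humanized RFP strains co-cultured 1 to 1 per well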
An asterisk follows results filed as active; ? = inconclusive; nt = not tested or not shown; ! = a repeat was not active; [ ] = dose if it differs, or a comment. The list is not random: actives were taken first. Their share in the collection is about 2.6%.

SMILES	HIV Env fusion	Vif inh	S100A4 inh HTS	miR122 inh	Ecoli rRNA inh	FN deposit inh	AID977621	AID977628
CC(=O)c1cccc(NC(=O)C2CCCN(S(C)(=O)=O)C2)c1 (stereo not given)	nt	-6	0	-3	-27*	nt	2.1	1.1
C[C@@H]1CN([C@H](C)CO)C(=O)Cc2cc(NC(=O)Nc3ccc(F)cc3)ccc2O[C@@H]1CN(C)Cc1ccc(Cl)c(Cl)c1	-3[16.7 µM]	nt	-6	6[16.7 µM]	3	-7	nt	nt
COc1cccc(CNS(=O)(=O)c2cc(-c3cc(C)no3)ccc2C(C)C)c1	15	-1	-6	?	-5	6	nt	nt
C[C@H]1CN([C@@H](C)CO)C(=O)c2cccc(NC(=O)Nc3ccc(F)cc3)c2O[C@H]1CN(C)C(=O)Nc1ccc(F)cc1	4[16.7 µM]	nt	4	-4[16.7 µM]	-12	nt	nt	nt
COc1cccc(S(=O)(=O)N(C)C[C@H]2Oc3cc(C4=CCCC4)ccc3S(=O)(=O)N([C@@H](C)CO)C[C@@H]2C)c1	-9[16.7 µM]	nt	3	27[16.7 µM]	1	-11	nt	nt
CC(=O)c1c(O)c(C)c(-c2ccccc2)n(-c2ccccc2)c1=O	nt	-14	nt	-6	nt	nt	nt	nt
COc1ccc(NC(=O)CN(c2ccccc2OC)S(=O)(=O)c2cccs2)cc1Cl	26	-11	-4	-3	-17*	2	-11	nt
COC(=O)c1nn(-c2ccc3c(c2)OCO3)cc1O	-98	1	nt	-2	nt	nt	nt	nt
c1cc2cc(-c3c(-c4ccc5c(c4)OCO5)noc3-c3ccsc3)ccc2[nH]1	-30	8	-3	-2	-13*	-1	-10	-9.6
COC(=O)CN1C(=S)N(c2ccc(F)cc2)C(=O)C1CC(=O)Nc1ccc(F)cc1 (stereo not given)	5	11	-2	8	-24*	-3	6.4	-0.9
COC(=O)c1ccc2nc(-c3ccc(F)cc3)c(Cc3cccc(F)c3)n2c1	8	nt	1	nt	-24*	-1	-3.1	-6
C[C@H]1CCCCO[C@H](CN(C)C)[C@@H](C)CN([C@@H](C)CO)C(=O)c2cc(NS(=O)(=O)c3cn(C)cn3)ccc2O1	6[16.7 µM]	nt	7	3[16.7 µM]	2	-3	nt	nt
CC(C)n1nnnc1C1c2ccccc2C(=O)N1CCOc1ccccc1 (stereo not given)	-29	nt	-4	nt	-18*	0	-7.5	-16
c1ccc(CCn2nnc3ccccc32)cc1	-19	-5	-7	-1	6	-15	nt	nt
Cc1cc(-c2ccccc2)nc2cc(C(N)=O)nn12	nt	4	nt	-3	nt	nt	nt	nt
Cc1ccccc1S(=O)(=O)N1C[C@H]2CON(C)[C@H]2C[C@H]1c1cccc(-c2ccc(C#N)cc2)c1	-58	nt	-2	-3	-18*	-2	?	nt
CCOc1ncccc1C(=O)OCC(=O)NCCc1ccccc1	nt	14	nt	-4	nt	nt	nt	nt
CCN(CC)S(=O)(=O)c1ccc(C)c(NC(=O)CNc2cccc(S(=O)(=O)N3CCCC3)c2)c1	20	-7	-11	31	-5	-10	nt	nt
COc1ccc(NC(=O)CCC(=O)c2cccs2)cc1S(=O)(=O)Nc1ccc(Cl)cc1	10	15	-3	322*	-19*	12	-15	nt
C[C@H](CO)N1C[C@H](C)[C@H](CN(C)Cc2ccccc2)Oc2ccc(NC(=O)c3ccncc3)cc2C1=O	8[16.7 µM]	nt	3	6[16.7 µM]	-2	0	nt	nt
O=C(NCc1ccccc1)c1cc(S(=O)(=O)N2CCCCC2)ccc1N1CCOCC1	14	4	0	6	-18*	10	-8.3	-4.6
CC1CCC2(CC1)SCC(=O)N2c1ccc(F)cc1 (stereo not given)	-4	0	6	nt	-19*	-5	-3	-8.2
C=CCNC(=O)c1ccccc1CCc1ccccc1	17	-2	-9	0	-26*	2	4.9	-3.4
O=C(C1CCOCC1)N1CC2(C1)[C@H](c1ccccc1)[C@@H](CO)N2Cc1ccccc1F	nt	nt	nt	nt	-2	-3	nt	nt
COc1ccc2c(c1)OC[C@H]1[C@H]2N2C(=O)CN(Cc3ccc(F)cc3)C(=O)[C@@]2(C)[C@H]1c1ccccc1	48	0	7	-2	2	-3	nt	nt
SMILES	HIV Env fusion	Vif inh	S100A4 inh HTS	miR122 inh	Ecoli rRNA inh	FN deposit inh	AID977621	AID977628
CCOC(=O)COc1ccc(S(=O)(=O)Nc2ccc(C)cc2)cc1	-93	12	nt	0	nt	nt	nt	nt
COc1ccc(C(=O)NCCC2=CCCCC2)cc1	4	-2	nt	-2	nt	1	nt	nt
COc1cc(SC)ccc1C(=O)N(Cc1ccccc1)c1ccccn1	7	-8	1	60	-19*	-6	-7.6	-8.2
C[C@@H]1CN([C@@H](C)CO)C(=O)c2cc(NC(=O)Nc3cccc4ccccc34)ccc2O[C@@H](C)CCCCO[C@H]1CN(C)C(=O)CCCN(C)C	-43[16.7 µM]	nt	15	3[16.7 µM]	1	nt	nt	?
Cc1nn(S(=O)(=O)c2ccc(Cl)cc2)c(C)c1Sc1ccc([N+](=O)[O-])cc1	52	-14	-6	-5	-28*	16	-2.6	nt
O=C(Cc1c(F)cccc1Cl)N(Cc1ccccc1)c1ccccn1	16	-3	-11	nt	-21*	-3	5	-5.9
COc1ccc(Cc2c(-c3cccc(Cl)c3)nc3ccc(Cl)cn23)c(C)c1	-14	nt	-7	-7	-19*	-4	?	-10
Cc1ccc2nc(SCC(=O)Nc3c(F)cccc3F)[nH]c2c1	-6	6	9	nt	-22*	0	nt	?
COc1ccc2nc(SCC(=O)Nc3ccccc3)[nH]c2c1	-5	0	3	nt	-20*	-14	-21	nt
Cc1cc(Br)cn2c(Cc3cccc(Cl)c3)c(-c3ccco3)nc12	0	nt	-12	nt	-21*	-10	4.2	-3.1
O=C(Cc1ccccn1)NCC[C@H]1CC[C@@H](NS(=O)(=O)c2ccc(F)cc2)[C@@H](CO)O1	8[16.7 µM]	nt	-21	nt	5	nt	nt	nt
CCOc1nc(C)ccc1-c1noc(-c2ccccn2)n1	nt	-5	nt	4	nt	nt	nt	nt
C[C@@H]1CN([C@@H](C)CO)S(=O)(=O)c2ccc(-c3ccccc3)cc2O[C@H]1CN(C)C(=O)C1CC1	-3[16.7 µM]	nt	nt	6[16.7 µM]	-7	-3	nt	nt
C[C@H]1CN([C@@H](C)CO)C(=O)c2cc(NC(=O)C3CC3)ccc2O[C@@H]1CN(C)Cc1ccc2c(c1)OCO2	6[16.7 µM]	nt	-6	3[16.7 µM]	4	nt	nt	nt
